Data reported in ChEMBL document CHEMBL5653606 (J Pharmacol Exp Ther, 2011).
Active and inactive are the calls of the source.

Assays:
Rattus norvegicus [1] = test: Antihyperalgesic activity in CFA induced Sprague-Dawley rat assessed as inhibition of mechanical allodynia at 1 mg/kg, po measured for 1 to 24 hrs by von frey test; assay type: functional, organism-based; conditions: time 1-24 hrs
In short: (§1)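 Male Sprague-Dawley rats (200–250 g) given 150 μl CFA (1 mg/ml in mineral oil) intraplantar in the hind paw. Mechanical paw withdrawal thresholds read with Von Frey hairs on day 5 postinjection. Dosed orally as nanocrystalline suspension in 2% polyvinylpyrrolidone/0.15% SDS in water, 10 ml/kg. PWTs taken 4 h postdose for dose-response, or at 1, 2, 4, 8, 24 h for time course.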

[2] = molecular target: T1, Fatty-acid amide hydrolase 1 (Rattus norvegicus) (UniProt P97612); test: In vivo inhibition of FAAH in CFA induced Sprague-Dawley rat brain at 0.1 to 10 mg/kg, po relative to control; assay type: functional, organism-based; conditions: dose 0.1-10 mg/kg
T1 sequence (whole entry): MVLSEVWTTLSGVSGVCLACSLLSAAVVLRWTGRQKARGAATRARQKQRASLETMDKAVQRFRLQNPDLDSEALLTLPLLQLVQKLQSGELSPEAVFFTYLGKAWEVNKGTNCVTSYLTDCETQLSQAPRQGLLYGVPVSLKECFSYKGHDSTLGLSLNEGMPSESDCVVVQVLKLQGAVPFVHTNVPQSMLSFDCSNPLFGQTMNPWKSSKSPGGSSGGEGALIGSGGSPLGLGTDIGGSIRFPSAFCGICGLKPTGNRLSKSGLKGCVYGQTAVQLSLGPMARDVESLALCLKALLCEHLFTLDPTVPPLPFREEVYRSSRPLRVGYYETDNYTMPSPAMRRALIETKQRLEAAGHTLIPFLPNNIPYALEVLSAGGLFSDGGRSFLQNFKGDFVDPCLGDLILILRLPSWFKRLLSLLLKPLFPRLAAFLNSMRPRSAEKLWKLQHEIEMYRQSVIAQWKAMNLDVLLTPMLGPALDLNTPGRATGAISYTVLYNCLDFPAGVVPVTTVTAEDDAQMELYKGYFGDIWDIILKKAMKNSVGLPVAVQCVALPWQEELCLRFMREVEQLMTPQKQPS
In short: (§2)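 Brain and blood leukocyte membrane fractions from CFA rats after oral dosing. FAAH activity measured with 3H-labeled AEA substrate, quantifying released 3H-ethanolamine; n = 3 rats/group. Time course sampled at 1, 2, 4, 8, 24 h after 1 mg/kg.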

Rattus norvegicus [3] = test: Antihyperalgesic activity in MIA induced Sprague-Dawley rat assessed as increased joint compression thresholds at 3 mg/kg, po administered once daily for 3 consecutive days and measured after 2 to 4 hrs; assay type: functional, organism-based; conditions: time 3.0 day
In short: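 Male Sprague-Dawley rats (220–270 g), isoflurane-anesthetized, given 2 mg MIA in 0.9% saline (50 μl) intra-articular into the knee. From day 14, oral dosing at 10 ml/kg once daily for 3 days in 4% 2-hydroxypropyl-β-cyclodextrin/1% ethanol in 0.01 M HCl. Celecoxib 30 mg/kg in 0.5% methylcellulose twice daily. Joint compression threshold by digital Randall-Selitto at 2 and 4 h postdose on days 1 and 3; n = 10/group.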

[4] = molecular target: T1, Fatty-acid amide hydrolase 1 (Rattus norvegicus); test: In vivo inhibition of FAAH in CFA induced Sprague-Dawley rat plasma assessed as elevation of OEA level at 1 mg/kg, po measured for 1 to 24 hrs; assay type: functional, organism-based; conditions: time 1-24 hrs
[5] = molecular target: T1, Fatty-acid amide hydrolase 1 (Rattus norvegicus); test: In vivo inhibition of FAAH in CFA induced Sprague-Dawley rat plasma assessed as elevation of NAE level at 0.1 to 10 mg/kg, po; assay type: functional, organism-based; conditions: dose 0.1-10 mg/kg
In short: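 Lipid (NAE) levels in rat brain and plasma measured by LC/MS after oral dosing in CFA rats; n = 3 rats/group. Time-course samples taken at 1, 2, 4, 8, 24 h after 1 mg/kg.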

[6] = molecular target: T1, Fatty-acid amide hydrolase 1 (Rattus norvegicus); test: In vivo inhibition of FAAH in CFA induced Sprague-Dawley rat brain at 1 mg/kg, po measured for 1 to 24 hrs; assay type: functional, organism-based; conditions: time 1-24 hrs; in short: as §2
[7] = molecular target: T1, Fatty-acid amide hydrolase 1 (Rattus norvegicus); test: In vivo inhibition of FAAH in CFA induced Sprague-Dawley rat WBC assessed as elevation of AEA level at 0.1 to 10 mg/kg, po using 3H-labeled AEA as substrate; assay type: functional, organism-based; conditions: dose 0.1-10 mg/kg
Rattus norvegicus [8] = test: Antihyperalgesic activity in CFA induced Sprague-Dawley rat assessed as partial reduction of mechanical allodynia at 3 mg/kg, po in presence of CB1 antagonist SR141716 by von frey test; assay type: functional, organism-based; in short: as §1
[9] = molecular target: T2, Fatty-acid amide hydrolase 1 (Mus musculus) (UniProt O08914); test: Inhibition of FAAH in mouse brain at 100 uM in presence of FP-rhodamine by competitive activity-based protein profiling method; assay type: tissue-based
T2 sequence (whole entry): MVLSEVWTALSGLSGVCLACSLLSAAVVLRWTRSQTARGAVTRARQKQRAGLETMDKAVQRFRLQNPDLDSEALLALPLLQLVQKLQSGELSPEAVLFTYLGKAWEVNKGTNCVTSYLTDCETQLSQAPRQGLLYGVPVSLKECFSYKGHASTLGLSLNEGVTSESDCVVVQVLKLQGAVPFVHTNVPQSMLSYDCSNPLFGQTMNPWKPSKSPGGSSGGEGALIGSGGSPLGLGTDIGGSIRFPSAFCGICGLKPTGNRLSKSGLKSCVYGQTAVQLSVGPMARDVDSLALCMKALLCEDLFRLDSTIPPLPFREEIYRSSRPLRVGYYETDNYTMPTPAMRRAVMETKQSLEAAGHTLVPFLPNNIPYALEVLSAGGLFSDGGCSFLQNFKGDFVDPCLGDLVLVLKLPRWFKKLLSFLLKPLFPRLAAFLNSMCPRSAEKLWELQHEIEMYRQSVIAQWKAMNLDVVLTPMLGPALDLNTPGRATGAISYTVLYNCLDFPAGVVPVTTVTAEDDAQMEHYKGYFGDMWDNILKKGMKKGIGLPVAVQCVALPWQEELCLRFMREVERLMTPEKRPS
In short: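 Competitive ABPP on human and mouse brain, liver and heart proteomes (membrane and soluble fractions), exposed to compound at 10 or 100 μM or to DMSO. Serine hydrolases were then labeled with FP-rhodamine. Gels were read by fluorescence scanning, and loss of band labeling (FAAH or other hydrolases by kDa) was judged.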

[10] = Oral bioavailability in dog; assay type: ADME, organism-based, Canis lupus familiaris; conditions: in vivo
Mus musculus = test: Antinociceptive activity in C57BL6/J mouse assessed as thermal tail immersion at 1 to 10 mg/kg, po administered for 4 hrs; assay type: functional, organism-based; conditions: dose 1-10 mg/kg
In short: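 Male C57BL/6J mice, 7 weeks old, n = 8/group, dosed orally at 1 or 10 mg/kg in PEG 300 (4 ml/kg). Tetrad tested 4 h postdose: locomotor activity, tail-immersion thermal nociception, catalepsy (assessed 60 s), body temperature. Means ± S.E.M. versus vehicle.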

[11] = Brain concentration in CFA induced Sprague-Dawley rat at 0.1 mg/kg, po by LC/MS analysis; assay type: ADME, organism-based; conditions: in vivo, read-out: Ct

- inhibition [2]: 98%
- inhibition [4]: Active
- inhibition [5]: Active
- inhibition [6]: Active
- inhibition [7]: Active
- inhibition [9]: Active
- bioavailability [10]: 58%
- concentration [11]: 38.9 nM
SMILES: O=C(Nc1cccnn1)N1CCC(=Cc2cccc(Oc3ccc(C(F)(F)F)cn3)c2)CC1
- Activity (Rattus norvegicus [1]): Active
- Activity (Rattus norvegicus [3]): Active
- Activity (Rattus norvegicus [8]): Active
- Activity (Mus musculus): Toxic
